Reference: paper PMC8851253 (Heliyon, 2022)

Legend:
[1] = In vitro cytotoxic activity, MTT assay; type: cell-based, human; details: human, U-937 cells, Cytotoxicity LC50, U-937 cells, MTT, ±SD (n = 3)
How it was run: (§1)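 Human U-937 macrophages in RPMI 1640/10% FBS are exposed to test compound from 200 to 0.19 µg/mL. MTT formazan is read as OD at 570 nm, with untreated cells as the viability control. Triplicate. LC50 comes from Probit linear regression of dose-response. Classes: LC50 <100 µM potentially cytotoxic, 100–<200 µM mildly cytotoxic, ≥200 µM noncytotoxic.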

U-937 cells = assay: In vitro cytotoxic activity, MTT assay; type: cell-based, human; details: for Degree of cytotoxicity: class by LC50 scale of b21
How it was run: as §1

[2] = test system: intracellular amastigotes of L. panamensis; assay: Anti-leishmanial activity, GFP flow cytometry in infected U-937 cells; type: cell-based, Leishmania panamensis; details: for EC50: Leishmania panamensis, U-937, 72 h, read-out: Anti-leishmanial EC50; for SI (anti-leishmanial): Selectivity index = LC50 (U-937)/EC50 (L. panamensis); for Anti-leishmanial activity class: L. panamensis
How it was run: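 L. panamensis GFP strain MHOM/CO/87/UA140 stationary promastigotes infect PMA-treated U-937 cells (3×10^5 cells/mL) at 15:1, 3 h at 34 °C, 5% CO2, then washed. At 24 h, test compound (50.0, 12.5, 3.1, 0.8 µg/mL) is added for 72 h at 37 °C. Flow cytometry at 488/525 nm over 10,000 events gives MFI, corrected with uninfected cells. Amphotericin B is the control. Triplicate, two experiments. SI = U-937 LC50/EC50.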

[3] = test system: intracellular amastigotes of T. cruzi (Tulahuen strain); type: cell-based, Trypanosoma cruzi; details: for SI (anti-trypanosomal): Selectivity index = LC50 (U-937)/EC50 (T. cruzi); for EC50: Trypanosoma cruzi, TULAHUEN, U-937, 72 h, read-out: Anti-trypanosomal EC50
How it was run: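 T. cruzi Tulahuen (β-galactosidase-transfected) epimastigotes are grown 10 days at 26 °C. U-937 cells (2.5×10^4/100 µL, 0.16 µM PMA) are infected at 5:1 for 24 h at 37 °C, 5% CO2, RPMI/10% FBS, then washed. Six serial compound dilutions run for 72 h. CPRG 100 µM plus 0.1% NP-40 for 4 h, dark, then OD 570 nm, blank-subtracted. Benznidazole is the control. Triplicate, ≥2 experiments. SI = U-937 LC50/EC50.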

[4] = test system: P. falciparum (3D7 strain); assay: Anti-plasmodial activity, pLDH assay; type: cell-based, Plasmodium falciparum; details: for EC50: Plasmodium falciparum, 3D7, 72 h, read-out: Anti-plasmodial EC50; for SI (anti-plasmodial): Selectivity index = LC50 (U-937)/EC50 (P. falciparum)
How it was run: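 Asynchronous P. falciparum 3D7 at 0.5% parasitemia, 1% hematocrit in RPMI-1640/1% Albumax II is exposed to test compound at 100, 25, 3.125 and 0.78 µg/mL. Incubation is 72 h at 37 °C under 90% N2/5% CO2/5% O2. Freeze-thawed lysate goes into Malstat (pH 9.0) plus NBT/PES for 1 h in the dark. pLDH is read at 650 nm, blank-subtracted. Chloroquine is the control. SI = U-937 LC50/EC50.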

| Structure (SMILES) | CC50 [1] [µM] | Degree of cytotoxicity (U-937 cells) | EC50 [2] [µM] | SI (anti-leishmanial) [2] | SI (anti-trypanosomal) [3] | EC50 [3] [µM] | EC50 [4] [µM] | SI (anti-plasmodial) [4] | Anti-leishmanial activity class [2] | Toxicity class (U-937 cells; class by United Nations 2009 scale) |
| --- | --- | --- | --- | --- | --- | --- | --- | --- | --- | --- |
| O=C(/C=C/c1cccc([N+](=O)[O-])c1)c1cc2ccccc2oc1=O [Compound A7, 3-[(2E)-3-(3-nitrophenyl)prop-2-enoyl]-2H-chromen-2-one] | 112 ± 10.6 | mildly cytotoxic (100 ≤ LC50 < 200 μM) | 64.7 ± 8.6 | 1.73 | 0.23 | 496 ± 62 | 17.9 ± 1.7 | – | – | – |
| O=C(/C=C/c1ccc2c(c1)OCO2)c1cc2ccccc2oc1=O [Compound A13, 3-[(2E)-3-(1,3-benzodioxol-5-yl)prop-2-enoyl]-2H-chromen-2-one] | 38 ± 3.4 | – | > 20 | <1.90 | 0.30 | 129 ± 11 | 15.2 ± 1.1 | – | – | – |
| CCN(CC)CCCC(C)Nc1ccnc2cc(Cl)ccc12 (stereo not shown) [Chloroquine, reference compound] | 155 ± 5.2 | – | – | – | – | – | 3.3 ± 0.4 | 46.34 | – | – |
| O=C(/C=C/c1ccc(Br)cc1)c1cc2ccccc2oc1=O [Compound A11, 3-[(2E)-3-(4-bromophenyl)prop-2-enoyl]-2H-chromen-2-one] | 32.1 ± 2.2 | – | 31.4 ± 4.2 | 1.02 | 0.72 | 44.4 ± 3.5 | 20.9 ± 1.2 | 1.54 | – | – |
| O=C(/C=C/c1ccc([N+](=O)[O-])cc1)c1cc2ccccc2oc1=O [Compound A8, 3-[(2E)-3-(4-nitrophenyl)prop-2-enoyl]-2H-chromen-2-one] | – | – | 197 ± 76.9 | 3.05 | 1.91 | 314 ± 19.9 | 18.4 ± 1 | – | – | – |
| O=C(Cn1ccnc1[N+](=O)[O-])NCc1ccccc1 [Benznidazole, reference compound] | > 200 | – | – | – | >13.83 | 14.5 ± 0.1 | – | – | – | – |
| COc1cccc(/C=C/C(=O)c2cc3ccccc3oc2=O)c1 [Compound A2, 3-[(2E)-3-(3-methoxyphenyl)prop-2-enoyl]-2H-chromen-2-one] | 5.8 ± 0.1 | – | 2.5 ± 0.2 | 2.31 | 0.20 | 28.4 ± 5.7 | 23.3 ± 1.5 | 0.25 | – | – |
| Cc1cccc(/C=C/C(=O)c2cc3ccccc3oc2=O)c1 [Compound A4, 3-[(2E)-3-(3-methylphenyl)prop-2-enoyl]-2H-chromen-2-one] | 5.7 ± 0.1 | – | 10.7 ± 5.7 | 0.53 | 0.11 | 50 ± 5.3 | 35.3 ± 1.4 | 0.16 | highly active (Compounds with EC50 ≤ 25 μM were considered highly active) | – |
| O=C(/C=C/c1ccccc1)c1cc2ccccc2oc1=O [Compound A1, 3-[(2E)-3-phenylprop-2-enoyl]-2H-chromen-2-one] | 6.7 ± 0.1 | – | 3.7 ± 0.5 | 1.82 | 0.15 | 44.1 ± 4.2 | 25.7 ± 3.5 | 0.26 | highly active (Compounds with EC50 ≤ 25 μM were considered highly active) | – |
| C[C@@H]1[C@H](O)[C@@H](C)/C=C/C=C/C=C/C=C/C=C/C=C/C=C/[C@H](O[C@@H]2O[C@H](C)[C@@H](O)[C@H](N)[C@@H]2O)C[C@@H]2O[C@](O)(C[C@@H](O)C[C@@H](O)[C@H](O)CC[C@@H](O)C[C@@H](O)CC(=O)O[C@H]1C)C[C@H](O)[C@H]2C(=O)O [Amphotericin B, reference compound] | 32.6 ± 4 | – | 0.3 ± 0.1 | 108.67 | – | – | – | – | – | – |
| O=C(/C=C/c1cccc(Br)c1)c1cc2ccccc2oc1=O [Compound A10, 3-[(2E)-3-(3-bromophenyl)prop-2-enoyl]-2H-chromen-2-one] | 112 ± 8.2 | mildly cytotoxic (100 ≤ LC50 < 200 μM) | 32.8 ± 3 | – | 0.98 | 114 ± 8.5 | 19.6 ± 1.7 | – | – | moderately toxic (from 50 to 200 μM moderately toxic) |
| O=C(/C=C/c1ccc(Cl)cc1)c1cc2ccccc2oc1=O [Compound A9, 3-[(2E)-3-(4-chlorophenyl)prop-2-enoyl]-2H-chromen-2-one] | 43.4 ± 3.9 | – | 59.1 ± 12.7 | 0.73 | 0.83 | 52.1 ± 3.3 | 18.9 ± 1.5 | – | – | – |
| O=c1ccc2ccccc2o1 [Coumarin, reference compound] | 12.9 ± 0.5 | – | 64.4 ± 21.8 | 0.20 | <1.83 | > 7 | 50.7 ± 5.7 | 0.25 | – | – |
| O=C(/C=C/c1ccccc1)c1ccccc1 [Chalcone, reference compound] | 27.9 ± 0.5 | – | 15 ± 1.44 | 1.86 | 0.28 | 99.9 ± 39 | 769 ± 72 | 0.04 | – | – |
| COc1ccc(/C=C/C(=O)c2cc3ccccc3oc2=O)cc1 [Compound A3, 3-[(2E)-3-(4-methoxyphenyl)prop-2-enoyl]-2H-chromen-2-one] | 11.4 ± 2.3 | – | > 6 | <1.89 | 0.03 | 327 ± 62.4 | 38.7 ± 5.6 | 0.29 | – | – |
| O=C(/C=C/c1cccc(O)c1)c1cc2ccccc2oc1=O [Compound A5, 3-[(2E)-3-(3-hydroxyphenyl)prop-2-enoyl]-2H-chromen-2-one] | 5.9 ± 0.2 | – | 2.1 ± 0.2 | 2.85 | 0.31 | 18.7 ± 2.4 | 26.7 ± 3.6 | 0.22 | – | – |
| CCOc1cc(/C=C/C(=O)c2cc3ccccc3oc2=O)ccc1O [Compound A12, 3-[(2E)-3-(3-ethoxy-4-hydroxyphenyl)prop-2-enoyl]-2H-chromen-2-one] | 8.5 ± 1.6 | – | 6.6 ± 1.3 | 1.29 | 0.21 | 41.2 ± 1.1 | 15 ± 0.5 | 0.57 | – | – |
| O=C(/C=C/c1ccc(O)cc1)c1cc2ccccc2oc1=O [Compound A6, 3-[(2E)-3-(4-hydroxyphenyl)prop-2-enoyl]-2H-chromen-2-one] | 7.5 ± 0.4 | – | 8.2 ± 4 | 0.91 | 0.17 | 43.2 ± 6.4 | 16.6 ± 0.9 | 0.45 | – | – |
